From PubChem BioAssay
JMJD2C inh = blocks human GASC-1 demethylase activity; GST-JMJD2C(1-420) H3K9me3 demethylation, DELFIA europium; inhibition, % at 2.35 µM; 330,000 compounds, 0.069% hits; AID 2099;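 active = more than half of a compound's replicate wells show inhibition beyond 50%, single wells judged on their own value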;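 also: signal counts dimethyl H3K9 product captured on neutravidin plate; 0% = median of DMSO wells and 100% = 0.3 times that DMSO median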
A3G deaminase = APOBEC3G (human) deaminase inhibition; recombinant A3G, ssDNA deamination FAM/TAMRA fluorescence; 330,000 compounds, 0.28% hits; AID 493012; Q9HC16; inhibition, % at 20 µM;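 active = inhibition of at least 40% at 20 µM, with no more than 30% in the related APOBEC3A deaminase screen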;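 also: plate controls were DMSO wells with A3G for no effect and wells lacking A3G enzyme for full effect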
Target sequence (Q9HC16 whole entry, looked up): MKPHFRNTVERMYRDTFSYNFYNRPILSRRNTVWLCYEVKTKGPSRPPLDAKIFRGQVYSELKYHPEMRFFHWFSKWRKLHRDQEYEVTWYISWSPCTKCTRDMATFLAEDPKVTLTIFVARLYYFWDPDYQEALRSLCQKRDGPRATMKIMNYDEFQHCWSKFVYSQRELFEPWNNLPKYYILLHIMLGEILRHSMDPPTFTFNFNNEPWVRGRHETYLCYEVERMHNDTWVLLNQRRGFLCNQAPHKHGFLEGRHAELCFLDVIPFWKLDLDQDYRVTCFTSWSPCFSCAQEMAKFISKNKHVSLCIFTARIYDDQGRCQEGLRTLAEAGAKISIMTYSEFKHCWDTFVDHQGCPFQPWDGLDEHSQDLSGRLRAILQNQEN
UCH37 DUB inh = blocks the human deubiquitinase UCH37; Q9Y5K5; purified proteasome/UCH37, Ub-AMC cleavage fluorescence; inhibition, % (concentration not given with the values); 330,000 compounds, 0.33% hits; AID 588478;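 active = mean inhibition over replicate wells above about 20%, limit read from the data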;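 also: 0% = compound-free wells with enzyme and 100% = wells lacking proteasome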
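Material: Human UCH37 enzyme supplied as purified proteasome complex | Schedule: 30 min preincubation with enzyme, 25 min cleavage at room temperature | Detection: AMC fluorescence 355/460 nm | Measure: % inhibition of Ub-AMC cleavage fluorescence | Controls: Wells without proteasome as full block, compound-free enzyme plus substrate as uninhibited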
APOBEC3A inh = inhibitors of human APOBEC3A DNA deaminase. P31941. recombinant A3A, FAM/TAMRA ssDNA deamination fluorescence. inhibition, % at 20 µM. 330,000 compounds, 0.41% hits. AID 493011;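 active = at least 40% inhibition at 20 µM here, with at most 30% in a related deaminase screen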;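 also: plate controls were A3A with DMSO for no effect and wells lacking A3A enzyme for full effect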
Target sequence (P31941 whole entry, looked up): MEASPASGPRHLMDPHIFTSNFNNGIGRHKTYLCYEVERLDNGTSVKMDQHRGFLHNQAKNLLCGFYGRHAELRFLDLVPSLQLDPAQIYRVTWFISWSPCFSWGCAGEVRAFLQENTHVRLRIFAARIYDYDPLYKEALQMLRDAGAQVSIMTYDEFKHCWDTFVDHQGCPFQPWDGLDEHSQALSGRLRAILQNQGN
A3A conf = APOBEC3A (human) deaminase inhibition, confirmed | shares compounds with APOBEC3A inh | recombinant A3A, ssDNA deaminase UDG fluorescence assay | inhibition, % at 20 µM | 1,400 compounds, 63% hits | AID 493151;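 active = inhibition reaching a set limit, 80% of the first screen's cutoff, at 20 µM in any replicate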;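 also: plate controls were DMSO wells with A3A for no effect and wells lacking A3A enzyme for full effect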
UDG A3A counter = UDG inhibition in APOBEC3A counter-screen | shares compounds with APOBEC3A inh | UDG counterscreen, FAM/TAMRA uracil oligo fluorescence | inhibition, % at 20 µM | 1,000 tested, under 10 active | AID 504714; call rule not given here
* hit, by the source's call; i = inactive; · = no result given. This is a sample that favours compounds with a hit; in the whole collection about 0.97% have one here.

SMILES	JMJD2C inh	A3G deaminase	UCH37 DUB inh	APOBEC3A inh	A3A conf	UDG A3A counter
Cc1cc(C(C)(C)C)cc(C)c1Cn1c2[n+](c3ccc(C(F)(F)F)cc31)CCCCC2	-27	31	6	59	·	·
O=C1c2cccc3cc([N+](=O)[O-])cc(c23)C(=O)N1CCN1CCCC1	5	29	·	41*	26	·
CC(CC(=O)Nc1ccc([N+](=O)[O-])cc1)=NNC(=O)c1ccccc1[N+](=O)[O-]	·	·	7	·	·	·
C[n+]1cccc(C(=O)NNC(=O)C23CC4CC(CC(C4)C2)C3)c1	2	21	7	82*	69*	-3
CCn1c(SCC(=O)N2CCN(c3ccc(Cl)cc3)CC2)nc2ccccc2c1=O	-1	18	2	44*	66*	-1
CCC(Oc1ccccc1OC)C(=O)Nc1ccc2c(c1)OCCO2 (stereo not given)	-20	·	·	·	57*	·
CCOc1ccc(N(CC(=O)Nc2ccc(C)c(C)c2)S(C)(=O)=O)cc1	-1	3	7	46*	2	·
CC(C)CN(C(=O)CC(C)c1ccccc1)c1c(N)n(Cc2ccccc2)c(=O)[nH]c1=O (stereo not given)	3	20	3	70*	11	·
O=C1OC(c2ccc(Cl)cc2)=C/C1=C/c1cccnc1	-3	13	0	62*	37*	4
COc1ccc(C=Nn2c(COc3ccccc3)n[nH]c2=S)cc1OC	·	·	6	·	·	·
COc1ccc(Br)cc1C=NNC(=O)C[n+]1ccccc1	·	·	4	·	·	·
COc1cccc(-c2nnn(CC(C)=O)n2)c1	-1	0	0	53*	-7	0
CC1(C#CC[N+]2(C)CCCCC2)CCC2C(O1)c1ccccc1OC2(C)C (stereo not given)	-4	21	·	75*	61*	1
O=C(CSc1nnnn1Cc1ccccc1)N1CCN(c2ccccc2)CC1	40	13	3	47*	27	·
Cn1c(=O)n(C)c2cc(C(=O)O)ccc21	3	-3	3	60*	-61	2
CC[n+]1cccc(-c2nc3ccccc3s2)c1	-4	13	1	53*	64*	-1
CCn1c(SCC(=O)NC2CCCCC2)nc2ccccc2c1=O	-2	15	2	63*	51*	-3
O=C(CCNS(=O)(=O)c1ccc2nsnc2c1)N1CCN(c2ccncc2)CC1	9	-5	5	64*	-5	-2
CCNc1ccc(S(=O)(=O)N(C)C)cc1[N+](=O)[O-]	1	21	3	67*	54*	·
CCCCN(C(=O)c1ccc([N+](=O)[O-])o1)c1c(N)n(CC(C)C)c(=O)[nH]c1=O	0	9	·	44*	9	·
COC(=O)c1ccc2ccn(CC(=O)NC(C)C)c2c1	-6	13	-182	74*	70*	-2
CCOc1ccc(NC(=O)CC2C(=O)N(c3ccccc3)C(=O)N2Cc2ccco2)cc1 (stereo not given)	-16	-8	4	-5	·	·
Cc1ccc(C(=O)ON=C2CCS(=O)(=O)c3sccc32)cc1	·	·	1	·	·	·
COc1ccc(C=NNC(=O)c2cccnc2)cc1O	·	·	9	·	·	·
Cc1n(CC(O)COCc2ccccc2)c2ccccc2[n+]1C (stereo not given)	-8	16	2	59*	71*	-2
SMILES	JMJD2C inh	A3G deaminase	UCH37 DUB inh	APOBEC3A inh	A3A conf	UDG A3A counter
CCn1ncc(-c2ccnc3cc(C(=O)O)nn23)c1C	12	-13	-411	94*	77*	-3
COc1ccc(NC(=O)Cn2cnc3ccccc3c2=O)cc1OC	-19	-12	0	-3	·	·
CC(=O)c1sc(NN=Cc2cccc([N+](=O)[O-])c2)nc1C	·	·	6	·	·	·
COc1ccc2nc(NC(=O)Cn3cnc4ccccc4c3=O)sc2c1	-1	12	-6	43*	3	·
FC(F)(F)c1cccc(Cn2c3[n+](c4ccc(C(F)(F)F)cc42)CCCCC3)c1	11	21	5	49*	75*	4
O=C(NN=Cc1ccc(O)cc1)c1cc(C2CC2)[nH]n1	·	·	1	·	·	·
Cc1ccccc1CN1C(=O)CSC1=NN=Cc1ccco1	·	·	5	·	·	·
CC(C)CC[n+]1ccccc1/C=C/c1ccc(N(C)C)cc1	-43	-13	12	56*	54*	-4
Cc1c(C=NNC(=O)c2ccc([N+](=O)[O-])cc2)cnn1C	·	·	5	·	·	·
CON=C(c1nonc1N)N1CCN(c2ccc(Cl)cc2[N+](=O)[O-])CC1	·	·	3	·	·	·
CON=C(c1nonc1N)N1CCN(c2ccc([N+](=O)[O-])cc2)CC1	·	·	3	·	·	·
O=C(Nc1ccc(-c2ccccc2)cc1)c1ccco1	5	22	2	42*	26	·
Cc1ccccc1OCCOc1cccc(C=NNC(=O)Cc2nnc(N)s2)c1	·	·	5	·	·	·
CC(=O)c1ccc2c3c(cccc13)C(=O)N(c1c(C)nn(C)c1C)C2=O	·	28	8	48*	4	·
CCCn1c2c(c(=N)c3c1CCC3)CCCC2	-2	16	2	92*	77*	-1
CCOc1ccc(N(CC(=O)Nc2ccc(C)c(C)c2)S(=O)(=O)c2c(C)[nH]c(=O)[nH]c2=O)cc1	17	-3	0	1	·	·
OCCN1CCN(c2ncnc3nc[nH]c23)CC1	83	-3	9	51*	-5	1
COCC(=O)NN=Cc1ccc(Sc2nc3ccccc3s2)o1	·	·	6	·	·	·
CCCn1c2c(c(=N)c3c1CCC3)CCC2	-5	27	-1	71*	75*	3
CC(=NNC(=O)c1cc(C)nc2ccccc12)c1cccs1	·	·	6	·	·	·
O=C(O)COc1ccc(/C=N/NC(=O)C2CCCN2S(=O)(=O)c2ccc(Cl)cc2)cc1 (stereo not given)	0	4	·	51*	13	·
COc1ccc(S(=O)(=O)/N=C2\C=C(Nc3ccc(O)cc3)C(=O)c3ccccc32)cc1	-11	-3	·	0	·	·
O=C(ON=C1CCCCC1c1ccc([N+](=O)[O-])cc1[N+](=O)[O-])c1c(F)cccc1F (stereo not given)	·	·	0	·	·	·
CSC1=NC2C(N1)N(C)C(=O)N2C (stereo not given)	6	20	1	58*	21	·
Cc1ccc(NC(=O)C2CCN(C(=O)c3cccs3)CC2)c(C)c1	1	14	1	44*	67*	0
Cc1cccc(C(=O)NNC(=O)c2ccc(F)cc2)c1	0	1	3	2	·	·
